According to the RNAGym collection of RNA variant scans (doi:10.1002/anie.201605470):

B1: Osa-1-4 twister ribozyme (parent)
chain: CCGCCUAACACUGCCAAUGCCGGUCCCAAGCCCGGAUAAAAGUGGAGGGGGCGG

Variants of: B1
Assay: self-cleavage, relative activity (ratio to wild type); higher = more cleavage; co-transcriptional
Summary of the method: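 The 48 positions downstream of the cleavage site in a 54-nucleotide Oryza sativa twister ribozyme template were synthesised at 97 % wild-type base and 1 % of each other base. The template was transcribed in vitro at 37 °C for 2 h, with self-cleavage allowed during transcription. Reads with or without upstream sequence after deep sequencing marked cleavage status, and relative activity is fraction cleaved normalised to wild type.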

| Variant | self-cleavage |
| --- | --- |
| G34U G45A | 0.09 |
| G34U G45C | 0.05 |
| G34U G45U | 0.08 |
| G35A G51C | 0.07 |
| G35A G51U | 0.12 |
| G35A G51A | 0.25 |
| G34C U24A | 0.07 |
| G34C U24C | 0.06 |
| G34C U24G | 0.02 |
| G34U G53C | 0.05 |
| G34U G53U | 0.11 |
| G34U G53A | 0.27 |
| C33U G35A | 0.49 |
| C33U G35C | 0.08 |
| C33U G35U | 0.11 |
| C33U U24A | 0.14 |
| C33U U24C | 0.06 |
| C33U U24G | 0.03 |
| G34C G35U | 0.28 |
| G34C G35A | 0.39 |
| G34C G35C | 0.11 |
| C33U G30A | 0.04 |
| C33U G30U | 0.03 |
| C33U G30C | 0.04 |

| Variant | self-cleavage |
| --- | --- |
| G34A U37G | 0.88 |
| G34A U37C | 0.89 |
| G34A U37A | 0.88 |
| G34A G49C | 0.07 |
| G34A G49U | 0.1 |
| G34A G49A | 0.13 |
| G35C G45A | 0.05 |
| G35C G45C | 0.07 |
| G35C G45U | 0.05 |
| G34U | 0.82 |
| G34A | 0.86 |
| G34C | 0.71 |
| G35A G42A | 0.44 |
| G35A G42U | 0.08 |
| G35A G42C | 0.17 |
| G35A U12G | 0.06 |
| G35A U12A | 0.61 |
| G35A U12C | 0.48 |
| G35U G49U | 0.1 |
| G35U G49C | 0.06 |
| G35U G49A | 0.11 |
| G35A G54C | 0.85 |
| G35A G54U | 0.81 |
| G35A G54A | 0.85 |

| Variant | self-cleavage |
| --- | --- |
| G34U G35A | 0.6 |
| G34U G35U | 0.52 |
| G34U G35C | 0.31 |
| G35C U24C | 0.05 |
| G35C U24A | 0.06 |
| G35C U24G | 0.01 |
| G34A G50U | 0.83 |
| G34A G50C | 0.6 |
| G34A G50A | 0.29 |
| C33U G48A | 0.07 |
| C33U G48U | 0.04 |
| C33U G48C | 0.05 |
| G35A G50C | 0.78 |
| G35A G50A | 0.35 |
| G35A G50U | 0.9 |
| G34C G44C | 0.14 |
| G34C G44A | 0.2 |
| G34C G44U | 0.16 |
| G35A G53U | 0.22 |
| G35A G53A | 0.68 |
| G35A G53C | 0.08 |
| G35C G44C | 0.45 |
| G35C G44U | 0.26 |
| G35C G44A | 0.25 |

| Variant | self-cleavage |
| --- | --- |
| G35A G45A | 0.31 |
| G35A G45C | 0.06 |
| G35A G45U | 0.15 |
| G35C U37G | 0.9 |
| G35C U37A | 0.93 |
| G35C U37C | 0.94 |
| C33U G51U | 0.13 |
| C33U G51A | 0.35 |
| C33U G51C | 0.08 |
| G35C U18A | 0.84 |
| G35C U18G | 0.77 |
| G35C U18C | 0.56 |
| G35U G51U | 0.15 |
| G35U G51C | 0.06 |
| G35U G51A | 0.25 |
| G34C G48A | 0.06 |
| G34C G48U | 0.05 |
| G34C G48C | 0.05 |
| G35C G50A | 0.24 |
| G35C G50C | 0.1 |
| G35C G50U | 0.17 |
| G34C G42C | 0.09 |
| G34C G42A | 0.09 |
| G34C G42U | 0.04 |

| Variant | self-cleavage |
| --- | --- |
| G35A G49A | 0.18 |
| G35A G49U | 0.16 |
| G35A G49C | 0.07 |
| C33U U37A | 0.87 |
| C33U U37C | 0.88 |
| C33U U37G | 0.9 |
| G35U G47U | 0.14 |
| G35U G47A | 0.15 |
| G35U G47C | 0.07 |
| G34U U24C | 0.07 |
| G34U U24A | 0.15 |
| G34U U24G | 0.03 |
| C33U G54C | 0.61 |
| C33U G54U | 0.68 |
| C33U G54A | 0.57 |
| C33U G34U | 0.13 |
| C33U G34C | 0.21 |
| C33U G34A | 0.22 |
| G34U G54A | 0.39 |
| G34U G54U | 0.49 |
| G34U G54C | 0.57 |
| C33U U12C | 0.11 |
| C33U U12A | 0.27 |
| C33U U12G | 0.08 |

| Variant | self-cleavage |
| --- | --- |
| G34A U43G | 0.1 |
| G34A U43C | 0.19 |
| G34A U43A | 0.22 |
| G34U G49C | 0.06 |
| G34U G49A | 0.11 |
| G34U G49U | 0.11 |
| G35A G44A | 0.8 |
| G35A G44C | 0.76 |
| G35A G44U | 0.71 |
| G34C U12A | 0.1 |
| G34C U12G | 0.08 |
| G34C U12C | 0.1 |
| C33U G13U | 0.03 |
| C33U G13A | 0.04 |
| C33U G13C | 0.02 |
| G35C G42C | 0.07 |
| G35C G42U | 0.07 |
| G35C G42A | 0.08 |
| C33U G49U | 0.08 |
| C33U G49A | 0.08 |
| C33U G49C | 0.07 |
| G35U G50A | 0.35 |
| G35U G50C | 0.79 |
| G35U G50U | 0.92 |

| Variant | self-cleavage |
| --- | --- |
| G35A U43G | 0.12 |
| G35A U43A | 0.46 |
| G35A U43C | 0.41 |
| G34C G47U | 0.06 |
| G34C G47C | 0.05 |
| G34C G47A | 0.07 |
| G34U U43A | 0.11 |
| G34U U43C | 0.15 |
| G34U U43G | 0.07 |
| G34A G35A | 0.77 |
| G34A G35U | 0.8 |
| G34A G35C | 0.29 |
| G35C G48A | 0.05 |
| G35C G48U | 0.04 |
| G35C G48C | 0.04 |
| G35A U37A | 1.05 |
| G35A U37C | 0.92 |
| G35A U37G | 0.89 |
| G34U U18A | 0.64 |
| G34U U18G | 0.58 |
| G34U U18C | 0.31 |
| G34A G45A | 0.15 |
| G34A G45U | 0.09 |
